Experimental data taken from ChEMBL document CHEMBL1145066, “Novel pyrone side tetracyclic psoralen derivatives: synthesis and photobiological evaluation” (J Med Chem, 2003).
Active and inactive are the calls of the source. No cut-off for these calls is given here.

How the values were obtained:
Cavia porcellus = species: Cavia porcellus; experiment: Skin Phototoxicity was tested on depilated Guinea Pigs (outbred Dunkin - Hartley strain) and erythema intensity was measured; Absent; format: functional, organism-based
HeLa [1] = experiment: Antiproliferative activity against HeLa (human cervix adenocarcinoma cells) after exposure to UV light; format: functional, cell-based
Procedure, shortened: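 HeLa cells grown in F-12 with 10% heat-inactivated FCS at 37 °C, 5% CO2. 10^5 cells/well were incubated 24 h, switched to phenol-red-free DMEM, and given various agent concentrations. After 1 h they were irradiated with UVA at 0.793 J cm^-2 (365 nm lamps). Drug medium was then removed, and cells were kept 24 h in complete F-12. Trypan blue counts gave IC50 versus control.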

HeLa [2] = experiment: Antiproliferative activity against HeLa (human cervix adenocarcinoma cells) in dark condition; format: functional, cell-based
Procedure, shortened: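 Dark control on HeLa (F-12, 10% FCS, 37 °C, 5% CO2). 10^5 cells/well were seeded and, after 24 h, given phenol-red-free DMEM with various agent concentrations. No irradiation was applied, and compound was not washed out; cells were kept 24 h in complete F-12 with compound. Viability was by trypan blue; IC50 is the 50% drop in cell number relative to control cultures.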

HL-60 [3] = experiment: Antiproliferative activity against HL-60 (human promyelocytic leukemic cells) in dark condition; format: functional, cell-based
HL-60 [4] = experiment: Antiproliferative activity against HL-60 (human promyelocytic leukemic cells) after exposure to UV light; format: functional, cell-based
Procedure, shortened: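 HL-60 cells grown in RPMI 1640 with 15% heat-inactivated FCS at 37 °C, 5% CO2. 10^5 cells/well were incubated 24 h, then test agent was added at various concentrations in complete medium. After 1 h in the dark, cells received a UVA dose of 0.793 J cm^-2 (lamps emitting >90% at 365 nm) and were incubated 24 h more. Viability was read by trypan blue; IC50 is the 50% reduction in cell number versus control cultures.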

| SMILES | IC50 (HeLa [1]) [µM] | IC50 (HeLa [2]) [µM] | IC50 (HL-60 [3]) [µM] | IC50 (HL-60 [4]) [µM] | Erythema intensity (Cavia porcellus) |
| --- | --- | --- | --- | --- | --- |
| Cc1coc2c(O)c3oc(=O)c4c(c3cc12)CCCC4 | 17.4 | > 20 | > 20 | 17 | inactive |
| Cc1coc2c(OCCCN(C)C)c3oc(=O)c4c(c3cc12)CCCC4 | 0.68 | > 20 | 16 | 0.95 | inactive |
| COc1c2occ(C)c2cc2c1oc(=O)c1ccccc12 | > 20 | > 20 | > 20 | 11.8 | inactive |

Now from value to compound, other results behind:

| IC50 (HeLa [1]) [µM] | IC50 (HeLa [2]) [µM] | IC50 (HL-60 [3]) [µM] | IC50 (HL-60 [4]) [µM] | SMILES | Erythema intensity (Cavia porcellus) |
| --- | --- | --- | --- | --- | --- |
| 0.64 | > 20 | 9.9 | 0.67 | Cc1coc2c(OCCCN(C)C)c3oc(=O)c4ccccc4c3cc12 | inactive |
| 15.7 | > 20 | > 20 | 13 | COc1c2occ(C)c2cc2c3c(c(=O)oc12)CCCC3 | inactive |
| – | > 20 | > 20 | – | COc1c2occc2cc2ccc(=O)oc12 [METHOXSALEN] | – |
| > 20 | > 20 | > 20 | > 20 | Cc1coc2c(O)c3oc(=O)c4ccccc4c3cc12 | inactive |
